# This is a sample that favours compounds with a hit; in the whole collection about 1.5% have one here.
# APJ antagonist = blocks the human apelin receptor APJ; P35414; CHO-K1 APJ beta-arrestin complementation, luminescence; inhibition, % at 20 µM; hit rate 0.32% among 330,000;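 active means inhibition above about 40% at 20 µM, limit read from the data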;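 further: cells challenged with 10 nM apelin-13 agonist together with compound; plate controls were apelin-13 plus DMSO wells for no effect and DMSO wells lacking apelin-13 for full effect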
# CXCR6 inh = CXCR6 (human) receptor inhibition; O00574; CHO-K1 PathHunter CXCR6 beta-arrestin, luminescence; inhibition, % at 20 µM; hit rate 0.36% among 360,000; AID 602244; in the data active means inhibition above about 34%, passing the limit was not always enough;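 further: antagonist mode with CXCL16 agonist at 10 nM final; 0% = 10 nM CXCL16 with DMSO and 100% = unstimulated wells without agonist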
# Target sequence (O00574 whole entry, looked up): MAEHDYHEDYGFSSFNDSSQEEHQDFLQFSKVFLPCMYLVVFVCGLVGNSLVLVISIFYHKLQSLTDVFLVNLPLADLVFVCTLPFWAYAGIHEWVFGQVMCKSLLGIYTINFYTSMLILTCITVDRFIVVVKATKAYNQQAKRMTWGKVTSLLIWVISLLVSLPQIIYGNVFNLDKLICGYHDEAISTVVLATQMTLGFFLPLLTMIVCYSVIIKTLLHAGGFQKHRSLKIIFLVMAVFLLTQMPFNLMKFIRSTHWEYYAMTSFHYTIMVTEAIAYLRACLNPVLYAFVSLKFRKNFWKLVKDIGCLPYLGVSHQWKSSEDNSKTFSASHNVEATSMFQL
# EBI2 antag = blocks human EBI2 receptor beta-arrestin signaling | P32249 | EBI2 beta-arrestin recruitment, luminescence, 7a,25-OHC stimulated | inhibition, % at 5 µM | hit rate 0.81% among 360,000; in the data active means inhibition above about 38%;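 further: enzyme fragment complementation signal reports receptor beta-arrestin coupling in cells; 0% = agonist plus DMSO wells and 100% = wells without agonist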
# CCR6 antagonist = antagonists of human CCR6 receptor; hit rate 0.49% among 340,000; inhibition, % at 20 µM; P51684; CHO-K1 CCR6 PathHunter beta-arrestin, luminescence, CCL20-stimulated;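 active means compounds whose inhibition of the agonist-driven luminescence signal at 20 µM reaches about 50%, limit read from the data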;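 further: cells stimulated with CCL20 at 14 nM final; plate controls were DMSO with CCL20 for no effect and DMSO without agonist for full effect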
# APJ agonist = activates the human apelin receptor APJ | CHO-K1 APJ PathHunter beta-arrestin, luminescence; 0% DMSO wells, 100% apelin | activation, % at 20 µM | hit rate 0.11% among 330,000 | AID 2520;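 active means activation more than six SD over the plate average, tested at 20 µM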;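 further: 0% = DMSO alone and 100% = apelin-13 at 10 nM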
#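 assay system = CHO-K1 APJ beta-arrestin complementation cell line | input = cell density 1000 per well | dosing = compound 20 µM once, DMSO 1% | timing = compound 90 min 25 °C, reagent 1 h | measured by = luminescence from split beta-galactosidase complementation, Galacton Star/Emerald II substrate | read-out basis = APJ agonist activity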
# * hit, by the source's call; x = not tested or not shown.
SMILES,APJ antagonist,CXCR6 inh,EBI2 antag,CCR6 antagonist,APJ agonist
CN1CCN(Cc2nc3ccccc3c(=O)n2Cc2nc(-c3ccc4ccccc4c3)cs2)CC1,x,6,-40,19,x
COc1ccc(C(=O)NNC(=S)NC(=O)C(C)(C)C)cc1,28,36,5,62*,-9
CC(=O)[C@]1(O)Cc2c(O)c3c(c(O)c2[C@@H](O[C@H]2C[C@H](N)[C@H](O)[C@H](C)O2)C1)C(=O)c1ccccc1C3=O,36,x,x,81*,-3
CC(C)N1C(=O)/C(=C/c2nc3ccccc3c(=O)n2-c2ccccc2)c2ccccc21,31,13,56*,11,-1
O=C([C@H](Cc1ccc(O)cc1)n1cc(CCO)nn1)N1CCNCC1,-4,-6,-10,-6,-2
CC(C)c1ccc(C2(C)NC(=O)N(CC(=O)NC3(C#N)CCCC3)C2=O)cc1 (stereo not drawn),21,1,-3,4,-4
Cc1cc(C)c2c(=O)n(CC(=O)Nc3cccc(Cl)c3C)sc2n1,-13,80*,2,12,2
COc1ccc(Nc2ccc(OC)cc2)cc1,-18,9,10,-22,1
CC(C)OCc1ccc(C(=O)N2CCN(S(=O)(=O)c3ccc(Br)s3)CC2)cc1,-3,-7,34,0,-2
Cc1[nH]n(C2=NCCS2)c(=O)c1N=Nc1cccc(C(F)(F)F)c1,38,53*,16,58*,-7
CC(=O)c1cccc(NS(=O)(=O)c2ccc3c(c2)oc(=O)n3C)c1,7,-6,-3,9,-2
CCC(C(=O)OCC(=O)Nc1cc(Cl)ccc1Cl)c1ccccc1 (stereo not drawn),42*,1,2,21,2
C=CCn1cccc(/C=C/C(=O)c2ccc(C(C)(C)C)cc2)c1=S,x,19,44*,37,x
COc1cc(-c2nc(-c3ccccc3)c(-c3cc([N+](=O)[O-])ccc3C)[nH]2)cc(OC)c1OC,29,49*,38*,14,-5
COC/C=C/C1=CC2=CC(=O)C(C)(OC(=O)c3cnc4ccccc4n3)C(=O)C2=CN1C(CO)CO (stereo not drawn),-17,-11,-26,-4,8
O=[N+]([O-])c1ccc(N=NN(CCO)CCO)cc1,9,1,5,11,-3
Nc1nc(N2CCN(c3ccccc3)CC2)n[nH]1,-7,2,-1,4,-3
O=C(Nc1ccc(Nc2ccccc2)cc1)c1ccc(Cl)c([N+](=O)[O-])c1,4,9,5,22,0
CC(C)(C)OC(=O)N1CCCN(C(=O)c2ccc(Cl)cc2)CC1,13,-14,-1,9,-2
CCOC(=O)CN1C(=O)S/C(=C/c2cccc([N+](=O)[O-])c2O)C1=O,32,36,19,56*,-8
CC(C)NC(=O)C1CCN(S(=O)(=O)c2ccc(N3CCCC3=O)cc2)CC1,12,3,-8,-4,-2
COc1cc(/C=C2/CC/C(=C/c3ccc(O)c(OC)c3)C2=O)ccc1O,2,55*,15,61*,-6
Cc1ccc(CCNC(=O)CN2C(=O)COc3ccc(S(=O)(=O)N4CCC(C)CC4)cc32)cc1,-8,5,4,28,-3
O=C1O/C(=C/c2ccccc2)c2ccccc21,1,12,-1,16,-1
N#Cc1cc([N+](=O)[O-])c(-n2nnc3ccccc32)c([N+](=O)[O-])c1,24,74*,-4,x,4
SMILES,APJ antagonist,CXCR6 inh,EBI2 antag,CCR6 antagonist,APJ agonist
COCCN(CC(=O)NC1CCCCC1)C(=O)/C=C/C(=O)c1ccc(OC)cc1O,x,62*,18,65*,x
COc1ccc(CCCc2nnc(SCC(=O)N/N=C\c3ccc(O)c(OC)c3)o2)cc1C,-16,-2,27,11,2
Cc1ccc2c(c1)C(=O)C(=O)N2CCOc1ccccc1,10,12,-9,51*,-7
Cc1ccc(C(=O)COC(=O)CCC(=O)Nc2cc(Cl)ccc2Cl)cc1[N+](=O)[O-],33,20,6,62*,-14
CN(C)S(=O)(=O)c1cccc(-c2nnc(-c3ccccc3)o2)c1,17,5,50*,9,1
CCC(C)NC(=O)c1c(N)n(/N=C/c2ccccn2)c2nc3ccccc3nc12 (stereo not drawn),-13,-8,27,-17,-1
CC(=O)NC(Cc1ccc(O)cc1)C(=O)NN (stereo not drawn),7,-4,-5,-4,-3
O=C(NCc1ccccc1CN1CCCC1)c1cccc(S(=O)(=O)N2CCCC2)c1,3,4,0,11,-2
O=C(/C=C/c1ccccc1)CCN1CCOCC1,x,4,2,17,x
COc1ccc(C(=O)CNc2ccc(C)cc2C)cc1,24,43*,6,79*,-15

# Screening results (PubChem)
